Assay results taken from publication PMC5515376 (Nature, 2016).
Read-outs that look alike come from different tables or passages of the source. Marks after values point to notes of the source that are not given here.

Assays:
[1] = system: Salmonella typhimurium strains TA100, TA1535, TA98, TA1537 and Escherichia coli strain WP2uvrA; test: Ames test; conditions: in the presence or absence of S9 mix
HepG2 cell line = test: Mammalian cell cytotoxicity assay; assay type: cell-based, human; conditions: read-out: HepG2 CC50; 72 h
In short: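 HepG2, A549 or HEK293 cells were grown in DMEM with 10% FBS and 1% antibiotic–antimycotic and tested mycoplasma-free. Cells (1 × 10^6) were seeded one day before treatment. They were exposed to ascending compound doses for 72 h, and viability was read by CellTiter-Glo.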

[2] = Plasma protein binding assay; assay type: in vitro ADME
In short: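 Binding was measured by equilibrium dialysis in a RED device. Compound at 5 µM, in duplicate, was placed in mouse plasma (0.95% acetonitrile, 0.05% DMSO) against PBS pH 7.4. Incubation was 5 h at 37 °C with 350 r.p.m. orbital shaking. Both sides were analysed by UPLC–MS with single-ion detection.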

[3] = system: P. falciparum 3D7 stage IV–V gametocytes; test: In vitro transmission-blocking assay; assay type: cell-based, Plasmodium falciparum; conditions: P. falciparum (3D7), Gametocyte (IV-V)
In short: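 3D7 cultures were treated 3 days with 50 mM N-acetyl-D-glucosamine to remove asexual parasites. Stage IV–V gametocytes were then isolated on a discontinuous Percoll gradient. Gametocytes (1.0 × 10^5 per well) were incubated with compound for 72 h. Viability was measured by CellTiter-Glo luminescence.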

[4] = system: P. berghei (ANKA GFP-luc) sporozoites; test: In vivo P. berghei causal prophylaxis assay; set-up: species or system Plasmodium berghei; conditions: CD-1 mice
[5] = system: P. berghei (ANKA) liver stage; test: In vitro P. berghei liver-stage assay; assay type: cell-based, Plasmodium berghei; conditions: P. berghei (ANKA), Liver stage
In short: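 HepG2 cells (~17,500 per well, in duplicate) were cultured 18–24 h, then the medium was exchanged and compound added. After 1 h, 4,000 P. berghei ANKA GFP–luc sporozoites per well were added, freshly dissected from A. stephensi mosquitoes. Plates were spun 10 min at 1,000 r.p.m. and incubated 48 h at 37 °C. Parasite load was read by Bright-Glo luminescence.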

[6] = system: P. falciparum 3D7^HLH/BRD blood-stage parasites; test: In vivo P. falciparum blood-stage assay; set-up: species or system Plasmodium falciparum; conditions: huRBC NSG mice
[7] = system: major human cytochrome P450 (CYP) isoforms
[8] = system: P. falciparum (NF54) liver stage; test: In vitro P. falciparum liver-stage assay; assay type: cell-based, Plasmodium falciparum
P. falciparum Dd2 [9] = test: In vitro P. falciparum blood-stage growth inhibition assay; assay type: cell-based, Plasmodium falciparum
[10] = Mouse pharmacokinetics assay; assay type: in vivo; conditions: CD-1 mice
In short: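 Female CD-1 mice received single intravenous and oral doses. Parameters were estimated by non-compartmental analysis.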

[11] = system: P. berghei (ANKA GFP-luc) blood-stage parasites; test: In vivo P. berghei blood-stage assay; set-up: species or system Plasmodium berghei; conditions: CD-1 mice
[12] = Metabolic stability assay, human liver microsomes; assay type: in vitro ADME
In short: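 Liver microsomes (0.2 mg ml−1) were incubated with compound (0.5 and 5 µM) plus NADPH for 0, 10 and 90 min. Human microsomes or mouse CD-1 microsomes were used, as named in each line. Compound depletion was measured by LC–MS/MS and used to estimate Km, Vmax and half-life.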

P. falciparum Dd2 [13] = assay type: cell-based, Plasmodium falciparum; conditions: Dd2 cultures, inocula 10^5 to 10^9, 20 nM (EC90), 60 days
[14] = system: P. berghei (ANKA GFP-luc); test: In vivo P. berghei transmission-stage assay; set-up: species or system Plasmodium berghei; conditions: for Compound remaining in the circulation (plasma concentration): P. berghei-infected CD-1 mice
[15] = system: P. falciparum (NF54) stage V gametocytes; test: P. falciparum standard membrane feeding assay; assay type: cell-based, Plasmodium falciparum
[16] = system: P. falciparum 3D7^HLH/BRD; test: In vivo P. falciparum transmission-stage assay; set-up: species or system Plasmodium falciparum; conditions: huRBC NSG mice; single oral 12.5 mg kg^−1; 7 days after treatment
Solubility assay in PBS = assay type: physicochemical; conditions: PBS pH 7.4 with 1% DMSO
In short: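 Compound was prepared at 100 µM in triplicate, both in 100% DMSO and in PBS pH 7.4 with 1% DMSO. Samples were shaken at 750 r.p.m. for 18 h at room temperature. Analysis was by UPLC–MS with single-ion detection. PBS response was fitted to a two-point calibration built from the DMSO samples.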

[17] = IV (2.5) mg/kg, separate assay over 72 h

COc1ccc(NC(=O)N2CCCCN3[C@H](CN(C)C)[C@H](c4ccc(C#Cc5ccccc5)cc4)[C@@H]3C2)cc1 [BRD7929]
Mutagenicity (Ames test) [1]: non-mutagenic | CC50 (HepG2 cell line): 9000 nM | Mouse Plasma protein binding [2]: 99.9% | EC50 [3]: 160 nM | Mice developing blood-stage parasitaemia within a 30-day period ([4]; single dose of 5 or 25 mg kg^−1): none | Lowest single oral dose with no recrudescence ([4]; P. berghei liver-stage model): 5 mg/kg | EC50 [5]: 162 nM | Lowest single oral dose with no recrudescence ([6]; P. falciparum 3D7^HLH/BRD): 12.5 mg/kg | Rate of the loss of bioluminescence ([6]; single dose 6.25 mg kg^−1): slower | Change in parasite-associated bioluminescence ([6]; single dose 25 mg kg^−1 and 50 mg kg^−1): rapid decrease | Inhibition of major human CYP isoforms [7]: no inhibition | EC50 [8]: 340 nM | EC50 (P. falciparum Dd2 [9]; read-out: Pf, Dd2 EC50, blood stage): 9 nM | EC50 (P. falciparum Dd2 [9]; read-out: PfDd2 EC50, asexual blood-stage parasites (Dd2), SAR table): 9 nM | EC90 (P. falciparum Dd2 [9]; strain Dd2): 20 nM | AUC (estimated) ([10]; 25 mg kg^−1 single-dose cure, estimated from pharmacokinetic studies): 27.5 µM·h | CL ([10]; IV (2.5) mg/kg): 9.9 mL/min/kg | MRT0-inf ([10]; IV (2.5) mg/kg): 40.5 h | Vss ([10]; IV (2.5) mg/kg): 24 L/kg | AUC0-inf [10, 17]: 11.2 µM·h | CL [10, 17]: 7.1 mL/min/kg | MRT0-inf [10, 17]: 45 h | T1/2 [10, 17]: 32 h | Vss [10, 17]: 19 L/kg | AUC0-t ([10]; IV (2.5) mg/kg, separate assay, t = 72 h): 9 ^# µM*hr | AUC0-t ([10]; IV (2.5) mg/kg, t = 24 h): 3.5 ^¶ µM*hr | Cmax ([10]; PO (10) mg/kg): 540 nM | Tmax ([10]; PO (10) mg/kg): 8 h | F ([10]; PO (10) mg/kg, based on initial intravenous study at 24 h): 79.5 ^§ % | AUC0-t ([10]; PO (10) mg/kg, t = 24 h): 11 ^¶ µM*hr | Cure of the infected animals ([11]; single 25 mg kg^−1 oral dose): 100% | Parasite status up to 30-day end-point (bioluminescent imaging) ([11]; single oral 25 mg kg^−1 or 50 mg kg^−1 dose): parasite-free | Animals showing recrudescence at 6 days after treatment ([11]; single oral dose of 12.5 mg kg^−1, n = 4): One in four animals | Lowest single oral dose achieving sterile cure ([11]; P. berghei): 25 mg/kg | Human Clint [12]: 31 µL/min/mg | Recrudescence / resistance under constant drug pressure (P. falciparum Dd2 [13]): No recrudescence | Oocysts in mosquito midguts ([14]; CD-1 mice, single oral 5 or 20 mg kg^−1, 2 days before mosquito feeding): No oocysts were detected | Compound remaining in the circulation (plasma concentration) ([14]; oral 25 mg kg^−1, 1 day after treatment): 896.5 ng/mL | Compound remaining in the circulation (plasma concentration) ([14]; oral 25 mg kg^−1, 4 days after treatment): 170.5 ng/mL | Compound remaining in the circulation (plasma concentration) ([14]; oral 25 mg kg^−1, 10 days after treatment): 8.6 ng/mL | Transmission ([14]; oral 1.25 mg kg^−1 and 0.31 mg kg^−1, 2 days before feeding mosquitoes): reduced transmission activity | Transmission ([14]; oral 5 mg kg^−1, 2 days before feeding mosquitoes): complete blocking of transmission | Oocysts in mosquito midguts ([14]; oral 25 mg kg^−1, blood feeding 1, 4 or 10 days after treatment): No oocysts were found | EC50 ([15]; read-out: EC50, standard membrane-feeding assay, direct (D), single drug concentration (10 µM) immediately before blood feeding): < 10000 nM | EC50 ([15]; read-out: EC50, standard membrane-feeding assay, indirect (ID), parasites treated 24 h before mosquito feeding): 270 nM | Transcription of asexual marker SBP1 (qRT-PCR) [16]: decreased to undetectable levels | Transcription of mature gametocyte marker Pfs25 (qRT-PCR) [16]: decreased to undetectable levels | PBS solubility (Solubility assay in PBS): 15 µM
